Laboratory results from ChEMBL document CHEMBL3525987, “Assessment of exposure of metabolites in preclinical species and humans at steady state from the single-dose radiolabeled absorption, distribution, metabolism, and excretion studies: a case study” (Drug Metab Dispos, 2012).

What was measured:
[1] = system: Canis familiaris; test: Drug level in beagle dog plasma treated with [14C]lixivaptan at 10 mg/kg, po administered as single dose measured after 8 hrs by liquid scintillation counting; format: ADME, organism-based, Canis lupus familiaris; design: dose 10 mg/kg, dosed compound name [14C]lixivaptan, route oral; settings: in vivo
Outline: (§1)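 Four male beagles fasted 18 h were gavaged once with [14C]lixivaptan at 10 mg/kg (2 ml/kg). The 5.0 mg/ml suspension was in deionized water with pluronic F68 (1.04 µCi/mg). Jugular K2EDTA plasma was taken at 2, 8 and 24 h and extracted twice with 2 volumes of acetonitrile. Profiling used C18 radio-HPLC (ammonium formate/acetonitrile gradient) with on-line flow scintillation detection. Each peak is reported as percent of plasma radioactivity.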

[2] = system: Rattus norvegicus; test: Drug level in male Sprague-Dawley rat plasma treated with [14C]lixivaptan at 10 mg/kg, po administered as single dose via gavage measured after 1 hr by liquid scintillation counting; format: ADME, organism-based; design: dose 10 mg/kg, dosed compound name [14C]lixivaptan, route oral; settings: in vivo
Outline: (§2)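 Single oral gavage of [14C]drug (10 mg/kg, 10 ml/kg) as suspension in deionized water with pluronic F68, ~29.8 µCi/mg; SD rats fasted 18 h, fed 4 h post-dose. Blood by cardiac puncture under isoflurane, 3 rats/time/gender, into K2EDTA at 1, 8, 24 h; plasma extracted twice with 2 vol acetonitrile, radio-HPLC on C18 with flow radioactivity detection, expressed as % plasma radioactivity.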

[3] = system: Rattus norvegicus; test: Drug level in female Sprague-Dawley rat plasma treated with [14C]lixivaptan at 10 mg/kg, po administered as single dose via gavage measured after 1 hr by liquid scintillation counting; format: ADME, organism-based; design: dose 10 mg/kg, dosed compound name [14C]lixivaptan, route oral; settings: in vivo
Outline: (§3)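 Sprague-Dawley rats (9/gender) were fasted 18 h and gavaged once with [14C]lixivaptan at 10 mg/kg (10 ml/kg), about 29.8 µCi/mg, suspended in deionized water with pluronic F68. Plasma came by cardiac puncture under isoflurane at 1, 8 and 24 h (3/gender/time) and was extracted twice with 2 volumes of acetonitrile. C18 radio-HPLC with a flow scintillation detector gave percent of plasma radioactivity per peak.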

[4] = system: Canis familiaris; test: Drug level in beagle dog plasma treated with [14C]lixivaptan at 10 mg/kg, po administered as single dose measured after 2 hrs by liquid scintillation counting; format: ADME, organism-based, Canis lupus familiaris; design: dose 10 mg/kg, dosed compound name [14C]lixivaptan, route oral; settings: in vivo; outline: as §1
[5] = system: Rattus norvegicus; test: Drug level in female Sprague-Dawley rat plasma treated with [14C]lixivaptan at 10 mg/kg, po administered as single dose via gavage measured after 24 hrs by liquid scintillation counting; format: ADME, organism-based; design: dose 10 mg/kg, dosed compound name [14C]lixivaptan, route oral; settings: in vivo; outline: as §3
[6] = system: Canis familiaris; test: Toxicity in beagle dog treated with [14C]lixivaptan at 10 mg/kg, po administered as single dose via gavage; format: organism-based, Canis lupus familiaris; design: dose 10 mg/kg, dosed compound name [14C]lixivaptan, route oral; settings: in vivo
[7] = system: Canis familiaris; test: Drug level in beagle dog plasma treated with [14C]lixivaptan at 10 mg/kg, po administered as single dose measured after 24 hrs by liquid scintillation counting; format: ADME, organism-based, Canis lupus familiaris; design: dose 10 mg/kg, dosed compound name [14C]lixivaptan, route oral; settings: in vivo; outline: as §1
[8] = system: Rattus norvegicus; test: Toxicity in male Sprague-Dawley rat treated with [14C]lixivaptan at 10 mg/kg, po administered as single dose via gavage; format: organism-based; design: dose 10 mg/kg, dosed compound name [14C]lixivaptan, route oral; settings: in vivo
[9] = system: Rattus norvegicus; test: Toxicity in female Sprague-Dawley rat treated with [14C]lixivaptan at 10 mg/kg, po administered as single dose via gavage; format: organism-based; design: dose 10 mg/kg, dosed compound name [14C]lixivaptan, route oral; settings: in vivo
[10] = system: Rattus norvegicus; test: Drug level in female Sprague-Dawley rat plasma treated with [14C]lixivaptan at 10 mg/kg, po administered as single dose via gavage measured after 8 hrs by liquid scintillation counting; format: ADME, organism-based; design: dose 10 mg/kg, dosed compound name [14C]lixivaptan, route oral; settings: in vivo; outline: as §2
[11] = system: Homo sapiens; test: Cmax in human treated with [14C]lixivaptan at 100 mg, po qd for 7 days; format: ADME, organism-based; design: dose 100 mg, route oral, dosed compound name [14C]lixivaptan; settings: in vivo, 168 h
[12] = system: Homo sapiens; test: Drug level in human plasma treated with [14C]lixivaptan at 100 mg, po administered as single dose measured after 8 hrs by liquid scintillation counting; format: ADME, organism-based; design: dosed compound name [14C]lixivaptan; settings: in vivo
Outline: (§4)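 Healthy male volunteers fasted ≥10 h, given single oral 100 mg (200 µCi) [14C]drug as two 50-mg capsules with 250 ml water. Plasma (from ~50 ml blood) at 0.5, 2, 4, 8, 12, 24, 36 h, profiled per subject. Acetonitrile extraction, C18 radio-HPLC with 0.2% formic acid acetonitrile/water gradient, on-line radioactivity detection as % plasma radioactivity; ng-equiv/ml from % × total radioactivity.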

[13] = system: Homo sapiens; test: Drug level in human plasma treated with [14C]lixivaptan at 100 mg, po administered as single dose measured after 24 hrs by liquid scintillation counting; format: ADME, organism-based; design: dosed compound name [14C]lixivaptan; settings: in vivo; outline: as §4
[14] = system: Rattus norvegicus; test: Drug level in male Sprague-Dawley rat plasma treated with [14C]lixivaptan at 10 mg/kg, po administered as single dose via gavage measured after 8 hrs by liquid scintillation counting; format: ADME, organism-based; design: dose 10 mg/kg, dosed compound name [14C]lixivaptan, route oral; settings: in vivo; outline: as §2
[15] = system: Homo sapiens; test: Drug level in human plasma treated with [14C]lixivaptan at 100 mg, po administered as single dose measured after 0.5 hrs by liquid scintillation counting; format: ADME, organism-based; design: dosed compound name [14C]lixivaptan; settings: in vivo; outline: as §4
[16] = system: Homo sapiens; test: Drug level in human plasma treated with [14C]lixivaptan at 100 mg, po administered as single dose measured after 4 hrs by liquid scintillation counting; format: ADME, organism-based; design: dosed compound name [14C]lixivaptan; settings: in vivo; outline: as §4
[17] = system: Homo sapiens; test: AUC at steady state in human treated with [14C]lixivaptan at 100 mg, po qd for 7 days by LC/MS/MS analysis; format: ADME, organism-based, Plasma; design: dosed compound name Lixivaptan; settings: in vivo, 168 h
Outline: (§5)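 Phase 1 human study with lixivaptan 100 mg orally once daily and blood taken on the final day. Parent and two abundant metabolites were quantified in plasma with a validated LC-MS/MS assay.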

[18] = system: Rattus norvegicus; test: AUC (0 to 24 hrs) in male Sprague-Dawley rat treated with [14C]lixivaptan at 10 mg/kg, po administered as single dose via gavage; format: ADME, organism-based, Plasma; design: time < 24 hr, dose 10 mg/kg, dosed compound name [14C]lixivaptan, route oral; settings: in vivo; outline: as §3
[19] = system: Homo sapiens; test: Drug level in human plasma treated with [14C]lixivaptan at 100 mg, po administered as single dose measured after 2 hrs by liquid scintillation counting; format: ADME, organism-based; design: dosed compound name [14C]lixivaptan; settings: in vivo; outline: as §4
[20] = system: Homo sapiens; test: AUC in human treated with [14C]lixivaptan at 100 mg, po qd for 7 days; format: ADME, organism-based, Plasma; design: dosed compound name [14C]lixivaptan; settings: in vivo, 168 h
[21] = system: Homo sapiens; test: Drug level in human plasma treated with [14C]lixivaptan at 100 mg, po administered as single dose measured after 36 hrs by liquid scintillation counting; format: ADME, organism-based; design: dosed compound name [14C]lixivaptan; settings: in vivo; outline: as §4
[22] = system: Rattus norvegicus; test: Drug level in male Sprague-Dawley rat plasma treated with [14C]lixivaptan at 10 mg/kg, po administered as single dose via gavage measured after 24 hrs by liquid scintillation counting; format: ADME, organism-based; design: dose 10 mg/kg, dosed compound name [14C]lixivaptan, route oral; settings: in vivo; outline: as §2
[23] = system: Homo sapiens; test: Drug level in human plasma treated with [14C]lixivaptan at 100 mg, po administered as single dose measured after 12 hrs by liquid scintillation counting; format: ADME, organism-based; design: dosed compound name [14C]lixivaptan; settings: in vivo; outline: as §4
[24] = system: Homo sapiens; test: Drug concentration at steady state in human treated with [14C]lixivaptan at 100 mg, po qd for 7 days by LC/MS/MS analysis; format: ADME, organism-based; design: dosed compound name Lixivaptan; settings: in vivo, 168 h; outline: as §5
[25] = system: Homo sapiens; test: AUC (0 to 24 hrs) in human treated with [14C]lixivaptan at 100 mg, po administered as single dose; format: ADME, organism-based, Plasma; design: time < 24 hr, dose 100 mg, route oral, dosed compound name [14C]lixivaptan; settings: in vivo
Outline: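 Healthy young men fasted 10 h and took one oral dose of [14C]lixivaptan, 100 mg (200 µCi) as two capsules with water, eating 4 h later. Plasma from each subject at 0.5, 2, 4, 8, 12, 24 and 36 h was acetonitrile-extracted and profiled by C18 radio-HPLC (formic acid/acetonitrile gradient) with flow detection. Component concentrations were % of radioactivity × total plasma radioactivity, giving AUC0-24 in ng-equiv.h/ml.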

[26] = Retention time of the compound by HPLC analysis; format: physicochemical; design: dosed compound name [14C]lixivaptan
[27] = system: Rattus norvegicus; test: AUC (0 to 24 hrs) in female Sprague-Dawley rat treated with [14C]lixivaptan at 10 mg/kg, po administered as single dose via gavage; format: ADME, organism-based, Plasma; design: time < 24 hr, dose 10 mg/kg, dosed compound name [14C]lixivaptan, route oral; settings: in vivo; outline: as §3
[28] = system: Canis familiaris; test: AUC (0 to 24 hrs) in beagle dog treated with [14C]lixivaptan at 10 mg/kg, po administered as single dose; format: ADME, organism-based, Canis lupus familiaris, Plasma; design: time < 24 hr, dose 10 mg/kg, dosed compound name [14C]lixivaptan, route oral; settings: in vivo

| SMILES | Compound recovery [1] | Compound recovery [2] | Compound recovery [3] | Compound recovery [4] | Compound recovery [5] | Activity [6] | Compound recovery [7] | Activity [8] | Activity [9] | Compound recovery [10] | Cmax [11] | Compound recovery [12] | Compound recovery [13] | Compound recovery [15] | Compound recovery [16] | Compound recovery [19] | Compound recovery [21] | Compound recovery [23] | AUC [25] | Retention_time [26] | also measured |
| --- | --- | --- | --- | --- | --- | --- | --- | --- | --- | --- | --- | --- | --- | --- | --- | --- | --- | --- | --- | --- | --- |
| Cc1ccc(F)cc1C(=O)Nc1ccc(C(=O)N2CC3C=CC(=O)N3Cc3ccccc32)c(Cl)c1 (stereo not given) | 11.1% | 5.4% | 36.2% | 19.4% | 2.6% | Non-toxic | 3.9% | Non-toxic | Non-toxic | 25.2% | – | – | – | – | – | – | – | – | – | – | – |
| Cc1ccc(F)cc1C(=O)Nc1ccc(C(=O)Nc2ccccc2C(=O)O)c(Cl)c1 | 29.7% | 58.5% | 9% | 15.3% | 97.4% | Non-toxic | 38.7% | Non-toxic | Non-toxic | 42.4% | 278 ng/mL | 28.4% | 38.8% | 1.5% | 19.6% | 12.6% | 35.2% | 30.1% | 5180 ng.Eq.hr/ml | 24.5 min | Compound recovery [14]: 73.9%; AUCss [17]: 6610 ng·h/mL; AUC [18]: 32100 ng.Eq.hr/ml; AUC [20]: 5180 ng·h/mL; Compound recovery [22]: 67.8%; Css [24]: 658 ng/mL; AUC [27]: 11100 ng.Eq.hr/ml; AUC [28]: 22400 ng.Eq.hr/ml |
| Cc1ccc(F)cc1C(=O)Nc1ccc(C(=O)Nc2ccccc2Cn2cccc2C(=O)O)c(Cl)c1 | – | – | – | – | – | Non-toxic | – | Non-toxic | Non-toxic | – | 290 ng/mL | 12.2% | 11% | 4.1% | 16.8% | 16.5% | 7.6% | 11.2% | 2680 ng.Eq.hr/ml | 23.3 min | AUCss [17]: 3040 ng·h/mL; AUC [20]: 2680 ng·h/mL; Css [24]: 454 ng/mL |
| Cc1ccc(F)cc1C(=O)Nc1ccc(C(=O)N2Cc3cccn3C(O)c3ccccc32)c(Cl)c1 (stereo not given) | – | – | – | – | – | – | – | – | – | – | – | 2.1% | 4.2% | 2.7% | 2.4% | 2.2% | 3.8% | 1.6% | – | 25.2 min | – |
| Cc1ccc(F)cc1C(=O)Nc1ccc(C(=O)N2C=C3CCC(=O)N3Cc3ccccc32)c(Cl)c1 | – | – | – | – | – | – | – | – | – | – | – | 2.4% | 2.1% | 0.6% | 2.5% | 1.5% | – | 2.1% | 268 ng.Eq.hr/ml | 20.2 min | – |
